For 12 compounds, inhibition, MIC and Activity results are on record in ChEMBL document CHEMBL3244281, “Antiviral activity of some beta-diketones. 3. Aryl bis(beta-diketones). Antiherpetic activity” (1978).

≈ marks a conversion by molar mass, not a printed value. Calls of active or inactive are those of the source. The rule behind the calls is not given here.

For assay [1], the system named is Human alphaherpesvirus 2. Put plainly: Antiviral activity against HSV2 Curtis infected in monkey BSC-1 cells assessed as reduction of plaque formation at 4 ug/ml after 4 days using crystal violet staining relative to control. Type of assay: functional. The following applies: Human alphaherpesvirus 2, Curtis, BSC-1, in Primates, 96 h. Summed up: (§1)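 BSC-1 monolayers, 4 days old and confluent, were infected with 20-60 PFU in MEM + 2% FCS. They were overlaid with agar (1% ionagar + 2× M-199 + 5% FCS) containing compound, four flasks per condition. Uninfected monolayers with compound served as controls. Flasks were incubated inverted at 37 °C for 4 days, formalin-fixed overnight at 4 °C and crystal violet-stained. Mean plaque count gave % reduction versus infected untreated cultures.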

The test system of assay [2] is Human alphaherpesvirus 1. In words: Antiviral activity against HSV1. Type of assay: functional.
In assay [3] the test system is Human alphaherpesvirus 1. Put plainly: Antiherpetic activity against HSV1 AA infected in guinea pig skin assessed as reduction of scab formation at 2% administered 24 hrs after infection as vanishing cream base daily 5 times for 4 days. Type of assay: functional, organism-based. Summed up: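 Guinea pigs had HSV-1 applied to shaved, epilated flanks: 0.1 mL tissue-culture virus (titer 10^6.25 TCID50) driven in by multiple vaccination-gun punctures. A 2% vanishing-cream preparation was applied topically from 24 h postinfection, five times daily for 4 days. Placebo-treated animals served as controls. Two scorers rated vesicles and followed lesions and scabbing to day 7.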

The test system of assay [4] is Human alphaherpesvirus 2. In words: Antiviral activity against HSV2 Curtis infected in monkey BSC-1 cells assessed as reduction of plaque formation at 2 ug/ml after 4 days using crystal violet staining relative to control. Type of assay: functional. The conditions noted are these: Human alphaherpesvirus 2, Curtis, BSC-1, in Primates, 96 h. Summed up:
as §1

Assay [5] has as its system Human alphaherpesvirus 1. In words: Antiviral activity against HSV1 Sheely infected in monkey BSC-1 cells assessed as reduction of plaque formation at 3 ug/ml after 4 days using crystal violet staining relative to control. Type of assay: functional. The following applies: Human alphaherpesvirus 1, Sheely, BSC-1, in Primates, 96 h. In a few lines:
as §1

The test system of assay [6] is Human alphaherpesvirus 1. Put plainly: Antiviral activity against HSV1 Sheely infected in monkey BSC-1 cells assessed as reduction of plaque formation at 2 ug/ml after 4 days using crystal violet staining relative to control. The conditions noted are these: Human alphaherpesvirus 1, Sheely, BSC-1, in Primates, 96 h. Type of assay: functional. In a few lines: as §1

Assay [7] deals with Human alphaherpesvirus 1. In words: Antiviral activity against HSV1 Sheely infected in monkey BSC-1 cells assessed as reduction of plaque formation at 4 ug/ml after 4 days using crystal violet staining relative to control. Type of assay: functional. The conditions noted are these: Human alphaherpesvirus 1, Sheely, BSC-1, in Primates, 96 h. In a few lines:
as §1

The subject of assay [8] is Human alphaherpesvirus 2. In words: Antiviral activity against HSV2 Curtis infected in monkey BSC-1 cells assessed as reduction of plaque formation at 3 ug/ml after 4 days using crystal violet staining relative to control. Type of assay: functional. The following applies: Human alphaherpesvirus 2, Curtis, BSC-1, 96 h. In a few lines:
as §1

For assay [9], the system named is Human alphaherpesvirus 2. Put plainly: Antiviral activity against HSV2.

A word on the inhibition: it is how much of the control response was suppressed. For `CCC(=O)C(CCCCCCOc1ccc(OCCCCCCC(C(=O)CC)C(=O)CC)cc1)C(=O)CC`, the results for the inhibition at 4 µg/mL in the assay with Human alphaherpesvirus 2 [1] and in the assay with Human alphaherpesvirus 1 [7] were 93% and 89%, respectively. For the same compound, the MIC with Human alphaherpesvirus 1 [2] amounted to 6 µg/mL (≈ 11.3 µM). For the same compound, the result in the assay with Human alphaherpesvirus 1 [3] was Active. Besides, the inhibition at 2 µg/mL worked out at 18% in the assay with Human alphaherpesvirus 2 [4] and 21% in the assay on Human alphaherpesvirus 1 [6]. The inhibition at 3 µg/mL with Human alphaherpesvirus 1 [5] amounted to 43%; in the assay with Human alphaherpesvirus 2 [8], 59%.

Turning to `CCC(=O)C(CCCCOc1ccc(OCCCCC(C(=O)CC)C(=O)CC)cc1)C(=O)CC`, the MIC in the assay on Human alphaherpesvirus 1 [2] turned out to be 3 µg/mL (≈ 6.32 µM).

The compound `CCC(=O)C(CCCCCCOc1cc(Cl)c(OCCCCCCC(C(=O)CC)C(=O)CC)cc1Cl)C(=O)CC` had an MIC against Human alphaherpesvirus 1 [2] of 6 µg/mL (≈ 10 µM).

For `CCC(=O)C(CCCCCCCOc1ccc(OCCCCCCCC(C(=O)CC)C(=O)CC)cc1)C(=O)CC`, the MIC against Human alphaherpesvirus 1 [2] was found to be 25 µg/mL (≈ 44.7 µM).

With `CCC(=O)C(CCCCCCOc1ccc(OCCCCCCC(C(=O)CC)C(=O)CC)c(Cl)c1)C(=O)CC`, in the assay with Human alphaherpesvirus 1 [2], the MIC worked out at 6 µg/mL (≈ 10.6 µM).

`CCC(=O)C(CCCCCCOc1cccc(OCCCCCCC(C(=O)CC)C(=O)CC)c1)C(=O)CC`: in the assay with Human alphaherpesvirus 1 [2], the MIC was 12 µg/mL (≈ 22.6 µM).

With `CCC(=O)C(CCCOc1ccc(OCCCC(C(=O)CC)C(=O)CC)cc1)C(=O)CC`, the MIC entry in the assay with Human alphaherpesvirus 2 [9] was “inactive”.

Turning to `CCC(=O)C(CCCCOc1ccc(OCCCC(C(=O)CC)C(=O)CC)cc1)C(=O)CC`, the MIC entry in the assay on Human alphaherpesvirus 2 [9] was “inactive”.

Take `CCC(=O)C(CCCCCCOc1ccc(OCCCCCCC(C(=O)CC)C(=O)CC)c(C)c1)C(=O)CC`: the MIC in the assay on Human alphaherpesvirus 1 [2] is 25 µg/mL (≈ 45.9 µM).

In the case of `CCC(=O)C(CCCCCOc1ccc(OCCCCC(C(=O)CC)C(=O)CC)cc1)C(=O)CC`, the MIC result in the assay on Human alphaherpesvirus 2 [9] is “inactive”.

With `CCC(=O)C(CCCCCCCCOc1ccc(OCCCCCCCCC(C(=O)CC)C(=O)CC)cc1)C(=O)CC`, the MIC result in the assay with Human alphaherpesvirus 2 [9] was “inactive”.

Consider `CCC(=O)C(CCCCCOc1ccc(OCCCCCC(C(=O)CC)C(=O)CC)cc1)C(=O)CC`, for which the MIC against Human alphaherpesvirus 1 [2] was found to be 3 µg/mL (≈ 5.97 µM).
